# Screening results as filed in PubChem BioAssay.
# CHO parental Ca: counter-screen for OX1R antagonists: effect in parental CHO cells; parental CHO-K1, ATP-induced calcium, Fluo-8 fluorescence; inhibition, % at 5.6 µM; hit rate 0.63% among 330,000;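 active = inhibition above that plate's mean sample inhibition plus 3 SD, cut at about 26% in these data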;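 note: 0% = ATP-challenged DMSO wells and 100% = DMSO wells without ATP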
#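 test system = CHO parental line | reagent = ATP stimulus | measured by = intracellular calcium via Fluo-8 no-wash fluorescent dye | control set = ATP and no-ATP DMSO wells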
# OX1R antag-1: antagonists of human orexin 1 receptor. CHO/OX1R cells, Fluo-8 calcium fluorescence, orexin A. inhibition, % at 5 µM. hit rate 0.43% among 330,000;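 active = inhibition above its plate's threshold, mean inhibition of all tested compounds on the plate plus 3 SD, cut at about 37% in these data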;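 note: 0% = orexin A challenge wells and 100% = SB-334867-A antagonist wells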
# TAAR1 antagonist: human TAAR1 antagonism | inhibition, % at 3 µM | CHO RD-HGA16 TAAR1, Fluo-8 calcium fluorescence, antagonist | hit rate 1.5% among 360,000;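 active = inhibition above a per-plate cutoff, the mean inhibition of test compounds on that plate plus 3 SD, cut at about 49% in these data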;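 note: 0% = DMSO plus EC80 beta-PEA response and 100% = DMSO alone without agonist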
#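 Assay system: CHO-derived RD-HGA16 cells stably expressing human TAAR1 plus Gα16. Timing: 140 s kinetic read after compound, 140 s after agonist. Technique: kinetic Fluo-8 calcium fluorescence measurement. Measure: % inhibition of agonist calcium response.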
# GPR7 antag: antagonists of human GPR7 (neuropeptides B/W receptor 1); GPR7-expressing cells, fluorescence antagonist assay; P48145; inhibition, % at 4.4 µM; AID 1861; hit rate 1.1% among 290,000; in the data active = inhibition above about 16%, passing the limit was not always enough;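 note: cells stimulated with the agonist NPW; 0% = agonist with vehicle and 100% = vehicle without agonist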
# Target sequence (P48145 whole entry, looked up): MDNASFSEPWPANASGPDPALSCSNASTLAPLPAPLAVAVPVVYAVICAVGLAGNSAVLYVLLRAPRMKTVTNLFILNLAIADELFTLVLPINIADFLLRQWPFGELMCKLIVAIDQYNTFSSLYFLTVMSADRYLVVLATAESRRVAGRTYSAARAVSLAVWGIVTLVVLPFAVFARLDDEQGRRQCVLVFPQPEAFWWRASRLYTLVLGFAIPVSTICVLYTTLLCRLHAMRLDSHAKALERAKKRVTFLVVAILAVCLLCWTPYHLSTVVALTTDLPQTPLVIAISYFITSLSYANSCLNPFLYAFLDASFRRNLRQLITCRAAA
# OX1R antag-2: antagonists of human orexin 1 receptor (OX1R); OX1R-expressing cells, FRET antagonist read-out; hit rate 1.8% among 330,000; inhibition, % at 6.6 µM; in the data active = inhibition mostly above about 38%, no sharp cut-off; inactive = mostly below about 40%;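 note: 0% = agonist challenge alone and 100% = reference antagonist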
# TAAR1 agonist: agonists of human TAAR1; CHO RD-HGA16 TAAR1, Fluo-8 calcium fluorescence; vehicle wells 0%, saturating PEA agonist 100%; Q96RJ0; hit rate 0.99% among 360,000; activation, % at 3 µM;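 active = activation above the mean activation of all test compounds in the run plus 3 SD, cut at about 38% in these data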
#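 System: CHO-derived RD-HGA16 cells with stable Gα16 and human TAAR1 / Times: 17-24 h plating, Fluo-8 75 min 37 °C, 30 min RT / Technique: calcium-sensitive Fluo-8 signal, excitation 470-495, emission 515-575 nm / Measure: % activation relative to PEA EC100 response / Benchmarks: DMSO and PEA EC100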
# nonsel antag count: nonselective antagonist in TAAR1 antagonist counter-screen; shares compounds with TAAR1 antagonist; counterscreen cell line, calcium fluorescence, antagonist mode; inhibition, % at 3 µM; hit rate 77% among 2,400; AID 651780; in the data active = inhibition above about 22%;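 note: CHO-Ga16 host cells stimulated with ATP at an EC80 level; 0% = agonist EC80 plus vehicle and 100% = vehicle without agonist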
# TAAR1 antag conf: confirmation of human TAAR1 antagonists; shares compounds with TAAR1 antagonist; TAAR1-expressing cells, fluorescence antagonist read-out; inhibition, % at 3 µM; hit rate 40% among 2,400; AID 651785; in the data active = inhibition above about 49%;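 note: CHO-Ga16 host cells challenged with agonist PEA near its EC80; 0% = agonist at EC80 plus vehicle and 100% = vehicle with no agonist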
# Ga16 nonsel ag: counter-screen for TAAR1 antagonists: nonselective Ga16 agonists. shares compounds with TAAR1 antagonist. Ga16-expressing cells, calcium fluorescence, agonist counterscreen. activation, % at 3 µM. hit rate 18% among 2,400. AID 651953; in the data active = activation above about 12%;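 note: 0% = vehicle wells and 100% = saturating stimulus response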
# TAAR1 ag counter: TAAR1 agonism, antagonist counter-screen. hit rate 2% among 2,400. activation, % at 3 µM. shares compounds with TAAR1 antagonist. hTAAR1 cell line, fluorescence activation, agonist mode; in the data active = activation above about 37%;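 note: CHO cells stably expressing TAAR1 with calcium dye readout; 0% = DMSO vehicle and 100% = full agonist response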
# * hit, by the source's call; . = no result given. Rows were chosen to be rich in hits. Some 4.6% of all compounds tested hit in one or more screens of this group.
SMILES,CHO parental Ca,OX1R antag-1,TAAR1 antagonist,GPR7 antag,OX1R antag-2,TAAR1 agonist,nonsel antag count,TAAR1 antag conf,Ga16 nonsel ag,TAAR1 ag counter
O=C(CN(Cc1ccco1)Cc1cccs1)N1CCN(S(=O)(=O)c2cccc(F)c2)CC1,-25,-15,28,.,7,10,.,.,.,.
CCCCn1c(N)c(N(Cc2ccccc2OC)C(=O)COc2ccc(F)cc2Cl)c(=O)[nH]c1=O,-14,0,-12,-5,12,1,.,.,.,.
CC(C)COc1ccc(C(=O)N/N=C/c2ccoc2)cc1,2,-21,62*,-11,44,-1,13,37,8,10
O=C(Nc1nc(-c2ccc3ccccc3c2)cs1)C1CCN(S(=O)(=O)c2cccs2)CC1,-11,-15,104*,8,15,0,15,3,3,4
O=[N+]([O-])c1ccc(N2CCN(c3ccccc3)CC2)cc1,7,-6,-3,2,-4,2,.,.,.,.
COc1ccc(CNC(=O)CN(C)S(=O)(=O)c2ccc(Cl)cc2)cc1,-13,-7,-10,-6,25,5,.,.,.,.
COc1ccc(C(=O)NC(=S)NNC(=O)c2ccc(NC(C)=O)cc2)cc1Br,-23,-33,-7,-1,11,10,.,.,.,.
CCN(CC)C(=O)c1[nH]cnc1C(=O)NCC(=O)OCc1ccccc1,-5,-10,71*,-9,17,25,25*,52*,9,9
Cc1ccc(NC(=O)CSc2ncn[nH]2)c([N+](=O)[O-])c1,-10,1,8,.,16,0,.,.,.,.
CCN=C(NCC)SC1CC(=O)N(c2ccc(OC)cc2)C1=O (centres undefined),-5,-25,65*,8,22,23,30*,55*,12*,18
Oc1c(N=NC(=S)Nc2ccccc2F)c2ccccc2n1Cc1ccccc1F,-1,-19,54*,-10,42,7,-2,30,5,4
COc1ccc(CCNC(=O)C(=O)NCC2CCCN2S(=O)(=O)c2ccccc2)cc1 (centres undefined),-22,5,65*,.,22,14,27*,50*,11,18
O=C1NC[C@@H](c2ccccc2)OC(=O)[C@H](Cc2ccc(F)cc2)C/C=C\C[C@@H]1CC(=O)N(CCO)Cc1ccccc1,3,0,67*,.,2,27,20,44,9,7
COc1ccc(CCNc2oc(COc3ccc(Br)cc3)nc2C#N)cc1OC,25,5,93*,-1,24,5,47*,65*,9,4
COc1ccccc1C(=O)Nc1nnc(S(=O)(=O)N2CCOCC2)s1,-12,-19,4,15,26,1,.,.,.,.
COCCCNC(=O)/C(C#N)=C/c1c(N2CCN(c3ccccc3)CC2)nc2c(C)cccn2c1=O,-27,-8,50*,-10,24,11,19,36,6,6
OC(c1cccc(Cl)c1)c1nc(-c2cc3ccccc3o2)cs1 (centres undefined),.,.,61*,.,.,24,36*,49*,7,12
N=c1c2c(ncn1CCN1CCOCC1)Oc1cc(O)ccc1C2c1ccccc1 (centres undefined),-10,-20,75*,-9,12,18,22*,40,8,10
Cc1ccc(Nc2nc(-c3cccnc3)nc3ccccc23)cc1,-32,-6,56*,-6,12,-1,17,27,3,-1
O=C1CN(S(=O)(=O)c2ccc(F)cc2)CC(=O)N1CCc1ccccc1,.,.,.,1,.,.,.,.,.,.
Cc1cc(C(=O)NCC(=O)OCC(=O)N2CCCCCC2)ccc1[N+](=O)[O-],-7,-5,-13,-5,11,1,.,.,.,.
